Reference: ChEMBL document CHEMBL2146357, “Cellular zwitterionic metabolite analogs simultaneously enhance reaction rate, thermostability, salt tolerance, and substrate specificity of α-glucosidase” (Bioorg Med Chem, 2011)
The source made the active and inactive calls. The rule behind the calls is not given here.

Experiments:
[1] = tested on: Geobacillus stearothermophilus; assay: Activity of Bacillus stearothermophilus alpha-glucosidase assessed as production of p-nitrophenol using p-nitrophenyl-alpha-D-glucopyranoside as substrate at 50 mM after 3 mins by spectrophotometer
Outline: (§1)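 B. stearothermophilus α-glucosidase at 2.5 × 10^-5 mg/mL in 0.1 M phosphate buffer pH 7.0 with 2.0 mM p-nitrophenyl-α-D-glucopyranoside and 0–1000 mM solute, 37 °C. Release of p-nitrophenol followed at 405 nm. Initial slopes converted to velocities (ε 10900 cm^-1 M^-1), averaged over five runs. Activity = initial velocity with solute divided by initial velocity without solute.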

Saccharomyces cerevisiae [2] = assay: Activity of Saccharomyces cerevisiae alpha-glucosidase assessed as production of p-nitrophenol using p-nitrophenyl-alpha-D-glucopyranoside as substrate at 50 mM after 3 mins by spectrophotometer
Outline: (§2)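 Enzymes were α-glucosidase from S. cerevisiae or from yeast at 2.5 × 10^-5 mg/mL, with 2.0 mM substrate and 0 or 50 mM solute in 100 mM phosphate pH 7.0 at 37 °C. p-Nitrophenol formation was read at 405 nm. Initial velocities (average of five) were expressed as the ratio of the value with solute to the value without solute.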

Saccharomyces cerevisiae [3] = assay: Activity of commercial yeast alpha-glucosidase assessed as production of p-nitrophenol using p-nitrophenyl-alpha-D-glucopyranoside as substrate at 50 mM after 3 mins by spectrophotometer; outline: as §2
[4] = tested on: Geobacillus stearothermophilus; assay: Activity of Bacillus stearothermophilus alpha-glucosidase activity assessed as production of p-nitrophenol using p-nitrophenyl-alpha-D-glucopyranoside as substrate at 800 mM after 3 mins by spectrophotometer; outline: as §1
[5] = tested on: Geobacillus stearothermophilus; assay: Enhancement of NaCl salt tolerance at Bacillus stearothermophilus alpha-glucosidase at 50 mM
Outline: (§3)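 Optimum conditions were scanned with 0 or 50 mM solute, 2.5 × 10^-5 mg/mL B. stearothermophilus α-glucosidase and 2.0 mM substrate in 0.10 M phosphate. pH was varied from 6.4 to 7.9, NaCl from 0 to 2.5 M, and temperature was also varied. Activity was read as p-nitrophenol release at 405 nm.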

[6] = tested on: Geobacillus stearothermophilus; assay: Effect on optimum pH of Bacillus stearothermophilus alpha-glucosidase at 50 mM; outline: as §3
[7] = tested on: Geobacillus stearothermophilus; assay: Thermostabilization of Bacillus stearothermophilus alpha-glucosidase at 50 mM; outline: as §3
[8] = tested on: Geobacillus stearothermophilus; assay: Activity of Bacillus stearothermophilus alpha-glucosidase activity assessed as production of p-nitrophenol using p-nitrophenyl-alpha-D-glucopyranoside as substrate at 1000 mM after 3 mins by spectrophotometer; outline: as §1
[9] = tested on: Geobacillus stearothermophilus; assay: Increase of Bacillus stearothermophilus alpha-glucosidase activity assessed as production of p-nitrophenol using p-nitrophenyl-alpha-D-glucopyranoside as substrate at 50 mM after 3 mins by spectrophotometer; outline: as §1
Prunus dulcis = assay: Increase of almond beta-glucosidase activity assessed as production of p-nitrophenol using p-nitrophenyl-beta-D-glucopyranoside as substrate at 50 mM after 3 mins by spectrophotometer
Outline: (§4)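 Almond β-glucosidase or calf-intestine alkaline phosphatase, each at 2.5 × 10^-5 mg/mL, was incubated with 2.0 mM substrate and 0 or 50 mM solute in 0.10 M phosphate pH 7.0 at 37 °C. p-Nitrophenol production was followed over incubation time by absorbance at 405 nm.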

[10] = tested on: Geobacillus stearothermophilus; assay: Increase of Bacillus stearothermophilus alpha-glucosidase activity assessed as fold increase in reaction initial velocity using p-nitrophenyl-alpha-D-mannopyranoside as substrate at 50 mM after 3 mins by spectrophotometer relative to control
Outline: (§5)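 Enzyme: B. stearothermophilus α-glucosidase, 2.5 × 10^-5 mg/mL, with 2.0 mM substrate (p-nitrophenyl α-D-glucoside, β-D-glucoside, α-D-galactoside or α-D-mannoside) and 0, 50 or 750 mM solute in 100 mM phosphate pH 7.0 at 37 °C. Initial velocities came from A405 slopes (five measurements). Results given as v(presence)/v(absence).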

[11] = tested on: Geobacillus stearothermophilus; assay: Increase of Bacillus stearothermophilus alpha-glucosidase activity at 30 mM after 3 mins by spectrophotometer relative to control; outline: as §1
[12] = tested on: Geobacillus stearothermophilus; assay: Increase of Bacillus stearothermophilus alpha-glucosidase activity assessed as fold increase in reaction initial velocity using p-nitrophenyl-beta-D-glucopyranoside as substrate at 50 mM after 3 mins by spectrophotometer relative to control; outline: as §5
[13] = tested on: Geobacillus stearothermophilus; assay: Activity of Bacillus stearothermophilus alpha-glucosidase activity assessed as production of p-nitrophenol using p-nitrophenyl-alpha-D-glucopyranoside as substrate at 30 to 50 mM after 3 mins by spectrophotometer; outline: as §1
[14] = biological target: Intestinal-type alkaline phosphatase (Bos taurus) (UniProt P19111); assay: Increase of calf intestine alkaline phosphatase activity assessed as production of p-nitrophenol using p-nitrophenylphosphate as substrate at 50 mM after 3 mins by spectrophotometer; outline: as §4
Chain of Intestinal-type alkaline phosphatase (Bos taurus) (P19111 20-506 limits assumed): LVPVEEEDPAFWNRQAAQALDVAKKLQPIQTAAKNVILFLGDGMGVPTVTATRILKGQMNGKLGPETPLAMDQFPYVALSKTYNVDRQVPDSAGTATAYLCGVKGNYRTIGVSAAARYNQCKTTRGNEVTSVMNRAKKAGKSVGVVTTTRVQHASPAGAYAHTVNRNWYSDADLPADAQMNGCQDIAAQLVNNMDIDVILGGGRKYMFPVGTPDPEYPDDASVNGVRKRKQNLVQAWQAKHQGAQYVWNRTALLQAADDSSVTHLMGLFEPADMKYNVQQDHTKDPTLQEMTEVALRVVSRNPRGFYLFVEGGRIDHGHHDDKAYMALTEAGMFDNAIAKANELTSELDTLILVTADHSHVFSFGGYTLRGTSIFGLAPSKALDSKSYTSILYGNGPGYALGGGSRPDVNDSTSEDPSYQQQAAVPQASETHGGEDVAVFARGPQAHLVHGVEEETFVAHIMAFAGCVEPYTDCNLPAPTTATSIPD

[15] = tested on: Geobacillus stearothermophilus; assay: Activity of Bacillus stearothermophilus alpha-glucosidase activity assessed as production of p-nitrophenol using p-nitrophenyl-alpha-D-glucopyranoside as substrate at > 50 mM after 3 mins by spectrophotometer; outline: as §1
[16] = tested on: Geobacillus stearothermophilus; assay: Activity of Bacillus stearothermophilus alpha-glucosidase assessed as increase in urea concentration for enzyme deformation using p-nitrophenyl-alpha-D-glucopyranoside as substrate at 50 mM after 3 mins by spectrophotometer
Saccharomyces cerevisiae [17] = assay: Increase of Saccharomyces cerevisiae alpha-glucosidase activity assessed as production of p-nitrophenol using p-nitrophenyl-alpha-D-glucopyranoside as substrate at 50 mM after 3 mins by spectrophotometer; outline: as §2
Saccharomyces cerevisiae [18] = assay: Increase of commercial yeast alpha-glucosidase activity assessed as production of p-nitrophenol using p-nitrophenyl-alpha-D-glucopyranoside as substrate at 50 mM after 3 mins by spectrophotometer; outline: as §2
[19] = tested on: Geobacillus stearothermophilus; assay: Increase of Bacillus stearothermophilus alpha-glucosidase activity assessed as fold increase in reaction initial velocity using p-nitrophenyl-alpha-D-galactopyranoside as substrate at 750 mM after 3 mins by spectrophotometer relative to control; outline: as §5
[20] = tested on: Geobacillus stearothermophilus; assay: Increase of Bacillus stearothermophilus alpha-glucosidase activity assessed as fold increase in reaction initial velocity using p-Nitrophenyl-alpha-D-glucopyranoside as substrate at 50 mM after 3 mins by spectrophotometer relative to control; outline: as §5
[21] = tested on: Geobacillus stearothermophilus; assay: Increase of Bacillus stearothermophilus alpha-glucosidase activity assessed as fold increase in reaction initial velocity using p-nitrophenyl-alpha-D-mannopyranoside as substrate at 750 mM after 3 mins by spectrophotometer relative to control; outline: as §5
[22] = tested on: Geobacillus stearothermophilus; assay: Increase of Bacillus stearothermophilus alpha-glucosidase activity assessed as fold increase in reaction initial velocity using p-nitrophenyl-beta-D-glucopyranoside as substrate at 750 mM after 3 mins by spectrophotometer relative to control; outline: as §5
[23] = tested on: Geobacillus stearothermophilus; assay: Increase of Bacillus stearothermophilus alpha-glucosidase activity assessed as fold increase in reaction initial velocity using p-nitrophenyl-alpha-D-glucopyranoside as substrate at 750 mM after 3 mins by spectrophotometer relative to control; outline: as §5
[24] = tested on: Geobacillus stearothermophilus; assay: Increase of Bacillus stearothermophilus alpha-glucosidase activity assessed as fold increase in reaction initial velocity using p-nitrophenyl-alpha-D-galactopyranoside as substrate at 50 mM after 3 mins by spectrophotometer relative to control; outline: as §5
[25] = tested on: Geobacillus stearothermophilus; assay: Activity of Bacillus stearothermophilus alpha-glucosidase activity assessed as production of p-nitrophenol using p-nitrophenyl-alpha-D-glucopyranoside as substrate at 200 mM after 3 mins by spectrophotometer; outline: as §1

| Compound | Activity [1] | Activity (Saccharomyces cerevisiae [2]) | Activity (Saccharomyces cerevisiae [3]) | further results |
| --- | --- | --- | --- | --- |
| C[N+](C)(C)CCCCCC(=O)[O-] | inactive | inactive | inactive |  |
| CC[N+](CC)(CC)CC(=O)[O-] | Active | inactive | inactive | Activity [4]: Active |
| C[N+]1(CC(=O)[O-])CCOCC1 | Active | inactive | inactive |  |
| C[N+]1(CC(=O)[O-])CCCCC1 | Active | inactive | inactive |  |
| C[N+](C)(C)CCCC(=O)[O-] | inactive | inactive | inactive |  |
| OCC(O)CO | inactive | inactive | inactive |  |
| C[N+](C)(C)CC(=O)O | inactive | inactive | inactive | Activity [5]: Active; Activity [6]: inactive; Activity [7]: Active; Activity [8]: inactive |
| OC[C@@H](O)[C@@H](O)[C@H](O)[C@@H](O)CO | inactive | inactive | inactive |  |
| CCCC[N+](CCCC)(CCCC)CC(=O)[O-] | Active | Active | Active | Activity [9]: Active; Activity (Prunus dulcis): Active; Activity [5]: Active; fold change (FC) [10]: 0.9; fold change (FC) [11]: 2.1; fold change (FC) [12]: 0.8; Activity [13]: Active; Activity [14]: Active; Activity [15]: Active; Activity [16]: Active; Activity (Saccharomyces cerevisiae [17]): Active; Activity [6]: inactive; Activity (Saccharomyces cerevisiae [18]): Active; Activity [7]: Active; fold change (FC) [19]: 0.8; fold change (FC) [20]: 2.5; fold change (FC) [21]: 0.6; fold change (FC) [22]: 0.5; fold change (FC) [23]: 0.8; fold change (FC) [24]: 0.8 |
| O[C@H]1[C@H](O)[C@@H](O)[C@H](O)[C@@H](O)[C@H]1O | inactive | inactive | inactive |  |
| C[N+](C)(CC[N+](C)(C)CC(=O)[O-])CC(=O)[O-] | inactive | inactive | inactive |  |
| CCC[N+](CCC)(CCC)CC(=O)[O-] | Active | Active | Active | Activity [25]: Active |
